Test results as given in ChEMBL document CHEMBL1130107, “Discovery of CGS 27023A, a non-peptidic, potent, and orally active stromelysin inhibitor that blocks cartilage degradation in rabbits” (J Med Chem, 1997).

These compounds were tested against T1, Stromelysin-1 (Homo sapiens, UniProt P08254) (assay: Inhibition activity against recombinant human stromelysin (Matrix metalloprotease-3)).
T1 sequence (P08254 whole entry): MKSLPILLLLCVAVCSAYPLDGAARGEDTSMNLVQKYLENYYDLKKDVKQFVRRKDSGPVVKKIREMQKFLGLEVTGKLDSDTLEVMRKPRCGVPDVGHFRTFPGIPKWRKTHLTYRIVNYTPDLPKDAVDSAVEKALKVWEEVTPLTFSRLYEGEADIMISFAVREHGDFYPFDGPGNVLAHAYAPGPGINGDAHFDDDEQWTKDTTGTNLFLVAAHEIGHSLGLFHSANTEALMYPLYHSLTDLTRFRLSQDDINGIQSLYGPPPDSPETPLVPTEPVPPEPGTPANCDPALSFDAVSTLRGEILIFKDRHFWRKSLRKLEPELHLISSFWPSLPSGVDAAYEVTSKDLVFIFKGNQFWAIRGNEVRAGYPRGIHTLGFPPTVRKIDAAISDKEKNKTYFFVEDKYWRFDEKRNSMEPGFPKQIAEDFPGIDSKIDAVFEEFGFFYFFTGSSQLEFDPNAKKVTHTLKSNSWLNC

Structure (SMILES) | Ki
CC(C)CN(CC(=O)NO)S(=O)(=O)c1ccc(N(C)C)cc1 | 4400 nM
COc1ccc(S(=O)(=O)N(Cc2ccccc2)C(C(=O)NO)C(C)C)cc1 (stereo not drawn) | 92 nM
COc1ccc(S(=O)(=O)N(Cc2ccccc2)[C@H](C)C(=O)NO)cc1 | 36 nM
COc1ccc(S(=O)(=O)N(Cc2ccccc2)[C@@H](C)C(=O)NO)cc1 | 141 nM
COc1ccc(S(=O)(=O)N(CC(=O)NO)CC2CCCCC2)cc1 | 61 nM
COc1ccc(S(=O)(=O)N(Cc2ccccc2)C(Cc2ccccc2)C(=O)NO)cc1 (stereo not drawn) | 71 nM
COc1ccc(S(=O)(=O)N(Cc2ccccc2)C(C)C(=O)NO)cc1 (stereo not drawn) | 86 nM
COc1ccc(CN(CC(=O)NO)S(=O)(=O)c2ccc(OC)cc2)cc1 | 104 nM
COc1ccc(S(=O)(=O)N(CC(=O)NO)Cc2ccccc2)cc1 | 70 nM
COc1ccc(S(=O)(=O)NCC(=O)NO)cc1 | 4400 nM
COc1ccc(S(=O)(=O)N(Cc2ccccc2)[C@H](CC(C)C)C(=O)NO)cc1 | 23 nM
COc1ccc(S(=O)(=O)N(Cc2ccccc2)[C@H](Cc2ccccc2)C(=O)NO)cc1 | 29 nM
COc1ccc(S(=O)(=O)N(Cc2ccccc2)[C@@H](C(=O)NO)C(C)C)cc1 | 34 nM
COc1ccc(S(=O)(=O)N(CC(=O)NO)Cc2ccc3ccccc3n2)cc1 | 134 nM
COc1ccc(S(=O)(=O)N(CCC(C)C)CC(=O)NO)cc1 | 94 nM

Each compound was assayed against T1, Stromelysin-1 (assay: Inhibition activity against recombinant human stromelysin (Matrix metalloprotease-3) (Inactive)).
Method in brief: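 Substance P (0.5 mM) cleaved by recombinant human stromelysin (8 μg, 2 units) for 30 min at 37 °C with test compound diluted from 10 mM stock into assay buffer. Reaction stopped with 10 mM EDTA. Substance P 7-11 fragment quantified by RP-8 HPLC. IC50 versus inhibitor-free control, mean of two independent measurements. Ki derived from mean IC50 by Waley's method.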

Structure (SMILES) | Ki
CC(C)CN(CC(=O)NO)S(=O)(=O)c1ccc([N+](=O)[O-])cc1 | Not Active
CC(C)CN(CC(=O)NO)S(=O)(=O)c1ccc(S(C)(=O)=O)cc1 | Not Active
CC(C)CN(CC(=O)NO)S(=O)(=O)c1ccc(C(C)(C)C)cc1 | Not Active
